High-throughput results from PubChem BioAssay.
A selection: hits, their analogues and other compounds. The true share with any hit is near 3.7%.
hERG protect: compounds protecting human hERG from proarrhythmic drug block. AID 1511. 0.51% of 310,000 active. activation (rescue from dofetilide block), less the hit threshold, % at 10 µM. Q12809. CHO-hERG, FluxOR thallium flux, dofetilide IC70 present;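 active = activation above the mean of controls blocked by dofetilide plus 5 SD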;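 note: thallium influx through hERG after potassium depolarization seen as dye fluorescence rise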
KCNQ1 pot: human KCNQ1 channel potentiation or activation | B-score at 10 µM | CHO-K1 KCNQ1, thallium flux FluxOR fluorescence; stronger effect = higher value | P51787 | 0.35% of 310,000 active;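 active = fluorescence ratio B-score, a plate-corrected score, at least three library SD, with initial intensity B-score within 5 SD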
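Material: CHO-K1 cells stably expressing KCNQ1. Medium: assay buffer for compound exposure, DMSO matched across wells. Reagent: K+/Tl+ depolarizing stimulus. Compound dosing: single-concentration screen. Times: 37 °C overnight plating, 90-min dark dye load, 20-min compound pretreatment. Technique: FluxOR Tl+ flux fluorescence.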
KCNK9 block: blocks the human KCNK9 two-pore domain potassium channel. Q9NPC2. HEK293 KCNK9, FluxOR thallium flux fluorescence; stronger effect = lower value. B-score at 10 µM. 1.2% of 310,000 active. AID 488922;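 active = ratio B-score over 3 SD below the library mean, with starting fluorescence within 5 SD of its mean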;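 note: negative B-score means less thallium flux so channel inhibition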
KCNQ1 inh: blocks the human KCNQ1 potassium channel. B-score at 10 µM. AID 2642. CHO-K1 KCNQ1, FluxOR thallium flux fluorescence; stronger effect = higher value. 1.3% of 310,000 active;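 active = compounds whose thallium flux B-score, printed positive for inhibition, exceeds three library SD while starting fluorescence stays within three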;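 note: channel opened by potassium depolarization with thallium stimulus after 20 min compound exposure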
Kir21 inh: blocks the mouse Kir2.1 inward-rectifier potassium channel; P35561; HEK293-Kir2.1, FluxOR thallium flux fluorescence; stronger effect = lower value; B-score at 10 µM; 0.85% of 310,000 active; AID 1672;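 active = fluorescence ratio B-score at or below minus 3 SD of library scores, with starting-brightness B-score within 2 SD, cut at about -4.2 in these data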;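 note: channel flux triggered by added potassium and thallium sulfate stimulus; B-score of peak minus minimum fluorescence over baseline after thallium stimulus; more negative B-score means stronger Kir2.1 block with less thallium influx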
KCNK3 inh: human KCNK3 channel inhibition, primary screen; CHO-KCNK3 thallium flux, FluxOR fluorescence; stronger effect = lower value; B-score at 10 µM; 0.84% of 340,000 active; AID 602410;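 active = B-score under library mean minus 4 SD, starting fluorescence ratio at most library mean plus 5 SD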;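 note: more negative B-score means stronger inhibition of thallium flux through KCNK3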
Starred values were filed as active, the others as inactive; i = inactive; x = not tested or not shown.

SMILES | hERG protect | KCNQ1 pot | KCNK9 block | KCNQ1 inh | Kir21 inh | KCNK3 inh
CN(C)c1ccc(N=Cc2nc(-c3ccccc3)oc2OC(=O)c2cccc(Br)c2)cc1 | -7 | i | -6.6* | i | -1.6 | i
CCCCNC(=O)N1CCN(Cc2ccc(F)cc2)CC1 | -3 | i | i | i | -3 | i
O=S(=O)(Nc1ccc(S(=O)(=O)Nc2ncccn2)cc1)c1ccc(Cl)cc1 | -11 | i | i | i | 0.81 | i
Brc1ccccc1OCCCCn1cnc2ccccc21 | -21 | i | i | 8* | -0.21 | i
Cc1cc(C)c(NC(=O)CSCc2c(C)noc2C)c(Cl)c1 | x | x | x | x | x | i
CCOc1ccc(-n2c(SCC(=O)Nc3ccc4c(c3)OCO4)nc3ccccc3c2=O)cc1 | -7 | i | i | i | -1 | i
CC12CCC(C(=O)N(CSC(=S)N/N=C\c3ccccc3Cl)C1=O)C2(C)C (configuration not stated) | -6 | 35* | i | i | -0.14 | i
COc1ccc(OC)c(N2CC(O)=C(c3nc4ccccc4s3)C2=N)c1 | -12 | i | -6.6* | i | -0.23 | i
O=C(NCc1ccccc1)C1CCN(S(=O)(=O)c2ccc(Cl)cc2)CC1 | -8 | i | i | i | -1.6 | i
Cc1cc(C)c(NC(=O)CSc2ccc3nnc(CCNC(=O)c4ccccc4)n3n2)c(C)c1 | -9 | i | i | i | -1 | i
COc1cccc(C2CNC3(CCCC(C)C3)c3[nH]c4ccccc4c32)c1OC (configuration not stated) | -5 | i | i | i | -4.5* | i
CS(=O)(=O)C1=NSC2=NC(=O)/C(=C\c3cccn3-c3ccc(Cl)cc3)C(=N)N21 | -16 | i | i | 7* | -1.1 | i
O=C(CSCc1cnn(-c2ccccc2)c1-n1cccc1)NCc1ccccn1 | -10 | i | i | i | -4.4* | i
O=C(CCN1CCC(c2ccccc2)C1)c1ccccc1 (configuration not stated) | -10 | i | i | i | -0.59 | i
CCCCCCc1cc2cc(-c3nnc(-c4ccccc4OC)o3)c(=O)oc2cc1O | -8 | i | i | 8* | -3.1 | i
CON/C=C(\C=Nc1ccccc1)c1ncc(C(F)(F)F)cc1Cl | -16 | i | i | 7* | 0.45 | i
COc1ccc(OC)c(S(=O)(=O)Nc2ccccc2SC)c1 | -12 | i | i | i | -4.6* | i
CCOC(=O)N1CCN(c2ncnc3scc(-c4ccc(Cl)cc4)c23)CC1 | -4 | i | i | i | 0.9 | i
CC(=O)Nc1ccc(S(=O)(=O)N2CCN(c3nc(NC4CCCC4)c4ccccc4n3)CC2)cc1 | -16 | i | i | 6* | -1.7 | i
O=C(Cn1c(=O)oc2cc(S(=O)(=O)N3CCc4ccccc43)ccc21)NC1CCCC1 | 1 | i | -8.8* | i | -0.25 | i
Cc1ccccc1NC(=O)c1cc(C(=O)c2cc(Cl)ccc2O)cn(-c2ccccc2C)c1=O | -7 | i | i | 9* | 0.44 | i
Cc1ccc2nc(SCCCCOc3ccccc3)[nH]c2c1 | -2 | i | i | i | -0.15 | -9.9*
Cc1cc(C)cc(CC2CC(=O)N(c3cc(C)on3)C2=O)c1 (configuration not stated) | -12 | i | i | i | 0.28 | i
Cc1cccc(N2N=C(C(=O)Nc3ccc(Cl)c(S(=O)(=O)N4CCOCC4)c3)CCC2=O)c1 | x | x | x | x | x | i
O=C(NCCc1ccc(Cl)cc1)/C(=C/c1cccnc1)NC(=O)c1ccccc1 | -7 | i | i | i | 0.29 | i
CCN(CC)S(=O)(=O)c1ccc(/C=C/C(=O)OCC(=O)Nc2ccc(S(N)(=O)=O)cc2)cc1 | -8 | i | i | i | 0.65 | i
CC(C)CNC(=S)NNC(=O)c1csc2c1CCC(C)C2 (configuration not stated) | -8 | i | i | i | -0.92 | i
COc1ccccc1C(=O)OCC(=O)NC(=O)NCc1ccccc1 | -6 | i | i | i | -0.9 | i
CC(c1ccccc1)N1CCC(CNC(=S)Nc2cccc(Cl)c2)C1 (configuration not stated) | -14 | i | i | i | -5.9* | i
